Data taken from ChEMBL document CHEMBL1811904, “Preventive oral treatment with resveratrol pro-prodrugs drastically reduce colon inflammation in rodents” (J Med Chem, 2010).
Blank lines part the entries; values can stand above or below the compound they belong to. The source made the active and inactive calls. The rule behind the calls is not given here.

Columns and labels:
Mus musculus [1] = assay: (§1) Antiinflammatory activity in C57BL/6J mouse model of DSS-induced colon inflammation assessed as reduction in morphological signs of cell damage at 2.1 mg/kg/day, po for 21 days followed by compound dosing for 8 days co-administered with DSS followed by 2.1 mg/kg/day, po dosing for 6 days in absence of DSS measured on days 29 and day 35; type: functional, organism-based
Outline: (§2)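 Standard chow with compound at 2.1 mg/kg day for 21 days, then 1% DSS in sterilized drinking water ad libitum for the last 8 days (29 days total); n=10 per group, with control and DSS-only groups. Distal colon sections stained with hematoxylin and eosin and scored by Araki system: 0-4 each for surface epithelial loss, crypt destruction, inflammatory cell infiltration (max 12); mean ± SEM, Kruskal-Wallis then Mann-Whitney.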

Mus musculus [2] = assay: as §1, with “disease activity index” for “morphological signs of cell damage”; type: functional, organism-based
Outline: (§3)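 Diet supplemented at 2.1 mg/kg day for 21 days before 8 days of 1% DSS in sterilized drinking water ad libitum; n=10 per group. Body weight followed through DSS and recovery phases; DAI combines stool blood, stool consistency and weight loss. ANOVA with Tukey post-hoc, mean ± SD.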

Mus musculus [3] = assay: as §1, with “reduction” for “reduction in morphological signs”, “colon IL6 level” for “cell damage”, “35 by chemiluminescence assay” for “35”; type: functional, organism-based
Outline: (§4)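 After 21 days of chow with compound at 2.1 mg/kg day and 8 days of 1% DSS, distal colon mucosa (40 mg) homogenized in PBS with protease inhibitors and spun 15,000g, 30 min, 4 °C. Supernatants pooled per group to 300 µg protein and run on a 40-cytokine mouse inflammation antibody array. Chemiluminescent detection, densitometry; duplicate measurements.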

Mus musculus [4] = assay: (§5) Increase in Lactobacilli count in C57BL/6J mouse distal colon mucosa with DSS-induced colon inflammation at 2.1 mg/kg/day, po for 21 days followed by compound dosing for 8 days co-administered with DSS followed by 2.1 mg/kg/day, po dosing for 6 days in absence of DSS by fecal microbiota analysis relative to control; type: functional, organism-based
Outline: (§6)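 Fecal samples collected on days 0, 21 (before DSS) and 29 (after 8 days of 1% DSS) from mice fed 2.1 mg/kg day compound in chow. Bifidobacteria, lactobacilli, clostridia, enterobacteria and E. coli counted; ANOVA with Tukey post-hoc, mean ± SD.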

Mus musculus [5] = assay: as §1, with “reduction” for “reduction in morphological signs”, “colon MIG level” for “cell damage”, “35 by chemiluminescence assay” for “35”; type: functional, organism-based; outline: as §4
CCD-18Co [6] = assay: Antiinflammatory activity in human CCD-18Co cells assessed inhibition of IL1beta-induced PGE2 production at 1 to 7.5 uM after 18 hrs; type: functional, cell-based
Mus musculus [7] = assay: as §1, with “reduction” for “reduction in morphological signs”, “colon TNFRp55 level” for “cell damage”, “35 by chemiluminescence assay” for “35”; type: functional, organism-based; outline: as §4
Mus musculus [8] = assay: as §5, with “Bifidobacterial” for “Lactobacilli”; type: functional, organism-based; outline: as §6
Mus musculus [9] = assay: as §5, with “Clostridia” for “Lactobacilli”; type: functional, organism-based; outline: as §6
Mus musculus [10] = assay: as §1, with “preservation” for “reduction in morphological signs”, “mucosal architecture” for “cell damage”; type: functional, organism-based; outline: as §2
Mus musculus [11] = assay: as §1, with “reduction” for “reduction in morphological signs”, “colon MIP1gamma level” for “cell damage”, “35 by chemiluminescence assay” for “35”; type: functional, organism-based; outline: as §4
Mus musculus [12] = assay: as §5, with “Reduction” for “Increase”, “Escherichia coli” for “Lactobacilli”; type: functional, organism-based; outline: as §6
Mus musculus [13] = assay: Antiinflammatory activity in C57BL/6J mouse model of DSS-induced colon inflammation assessed as reduction in disease activity index at 2.1 mg/kg/day, po for 8 days co-administered with DSS measure on day 8; type: functional, organism-based
Outline: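 No pre-feeding: compound co-administered with 1% DSS in drinking water for 8 days at 2.1 mg/kg day; n=14 per group, with DSS-only and untreated control groups. DAI scored from stool blood, stool form and weight loss.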

Mus musculus [14] = assay: Effect on body weight in C57BL/6J mouse model of DSS-induced colon inflammation at 2.1 mg/kg/day, po for 21 days followed by compound dosing for 8 days co-administered with DSS followed by 2.1 mg/kg/day, po dosing for 6 days in absence of DSS measured on days 29 and day 35; type: functional, organism-based; outline: as §3
Caco-2 = assay: Metabolic stability in human Caco2 cells after 6 hrs by LC-MS-MS analysis; type: ADME, cell-based; conditions: caco-2, 6 h
Outline: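 Compounds incubated with human colon Caco-2 cells; cell media sampled at 6 h and analyzed by LC-MS-MS for parent compound and hydrolysis/conjugation products.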

CCD-18Co [15] = assay: Antiinflammatory activity in human CCD-18Co cells assessed as inhibition of IL1beta-induced PGE2 production at 2.5 to 25 uM after 18 hrs; type: functional, cell-based
[16] = Cytotoxicity against human CCD-18Co cells at >10 uM after 8 hrs by MTT assay; type: cell-based
CCD-18Co [17] = assay: Antiinflammatory activity in human CCD-18Co cells assessed inhibition of IL1beta-induced PGE2 production at 1 uM after 18 hrs; type: functional, cell-based
Stomach = assay: Stability in C57BL/6J mouse stomach at 84 mg/kg administered through intragastric route measured after 8 hrs by HPLC-MS-MS analysis; type: ADME, organism-based; set-up: dose 84 mg/kg, route intragastric; conditions: in vivo, po
Outline: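 Healthy mice given 84 mg/kg by intragastric probe in ethanol:water (5:95, v:v); n=24 per group, three killed at each of 0.25, 0.5, 1, 2, 4, 8, 12 and 24 h. Stomach contents analyzed by HPLC-MS-MS for parent compounds and metabolites; AUC and Cmax derived.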

Compound: CCCCCCCC(=O)OC[C@H]1O[C@@H](Oc2cc(O)cc(/C=C/c3ccc(O)cc3)c2)[C@H](O)[C@@H](O)[C@@H]1O
Activity (Mus musculus [1]): Active
Activity (Mus musculus [2]): Active
Activity (Mus musculus [3]): Active
Activity (Mus musculus [4]): Active
Activity (Mus musculus [5]): Active
inhibition (CCD-18Co [6]): Active
Activity (Mus musculus [7]): Active
Activity (Mus musculus [8]): Active
Activity (Mus musculus [9]): Active
Activity (Mus musculus [10]): Active
Activity (Mus musculus [11]): Active
Activity (Mus musculus [12]): Active
Activity (Mus musculus [13]): inactive
Activity (Mus musculus [14]): Active
Stability (Caco-2): Stable

Compound: OC[C@H]1O[C@@H](Oc2cc(O)cc(/C=C/c3ccc(O)cc3)c2)[C@H](O)[C@@H](O)[C@@H]1O
inhibition (CCD-18Co [15]): inactive
Activity (Mus musculus [1]): Active
Activity (Mus musculus [2]): inactive
Activity (Mus musculus [3]): Active
Activity (Mus musculus [4]): inactive
Activity (Mus musculus [5]): Active
Activity (Mus musculus [7]): Active
Activity (Mus musculus [8]): inactive
Activity (Mus musculus [10]): Active
Activity (Mus musculus [11]): Active
Activity (Mus musculus [13]): inactive
Activity (Mus musculus [14]): inactive

Compound: CCCCCCCCCCCCCCCCCC(=O)OC[C@H]1O[C@@H](Oc2cc(O)cc(/C=C/c3ccc(O)cc3)c2)[C@H](O)[C@@H](O)[C@@H]1O
inhibition (CCD-18Co [6]): Active
Activity [16]: Toxic

Compound: OC[C@H]1O[C@@H](Oc2ccc(/C=C/c3cc(O)cc(O)c3)cc2)[C@H](O)[C@@H](O)[C@@H]1O
inhibition (CCD-18Co [15]): Active

Compound: OC[C@H]1O[C@@H](Oc2ccc(/C=C/c3cc(O)cc(O[C@@H]4O[C@H](CO)[C@@H](O)[C@H](O)[C@H]4O)c3)cc2)[C@H](O)[C@@H](O)[C@@H]1O
inhibition (CCD-18Co [15]): inactive

Compound: CCCCCCCCCCCCCCCC(=O)OC[C@H]1O[C@@H](Oc2cc(O)cc(/C=C/c3ccc(O)cc3)c2)[C@H](O)[C@@H](O)[C@@H]1O
inhibition (CCD-18Co [6]): Active
Activity [16]: Toxic

Compound: OC[C@H]1O[C@@H](Oc2cc(/C=C/c3ccc(O)cc3)cc(O[C@@H]3O[C@H](CO)[C@@H](O)[C@H](O)[C@H]3O)c2)[C@H](O)[C@@H](O)[C@@H]1O
inhibition (CCD-18Co [15]): inactive
Activity (Mus musculus [1]): Active
Activity (Mus musculus [2]): inactive
Activity (Mus musculus [3]): Active
Activity (Mus musculus [4]): inactive
Activity (Mus musculus [5]): Active
Activity (Mus musculus [7]): Active
Activity (Mus musculus [8]): inactive
Activity (Mus musculus [10]): Active
Activity (Mus musculus [11]): Active
Activity (Mus musculus [13]): inactive
Activity (Mus musculus [14]): inactive

Compound: CCCC(=O)OC[C@H]1O[C@@H](Oc2cc(O)cc(/C=C/c3ccc(O)cc3)c2)[C@H](O)[C@@H](O)[C@@H]1O
Activity (Mus musculus [1]): Active
Activity (Mus musculus [2]): Active
Activity (Mus musculus [3]): Active
Activity (Mus musculus [4]): Active
Activity (Mus musculus [5]): Active
inhibition (CCD-18Co [6]): Active
Activity (Mus musculus [7]): Active
Activity (Mus musculus [8]): Active
Activity (Mus musculus [9]): Active
Activity (Mus musculus [10]): Active
Activity (Mus musculus [11]): Active
Activity (Mus musculus [12]): Active
Activity (Mus musculus [13]): inactive
Activity (Mus musculus [14]): Active
Stability (Caco-2): Stable

Compound: CCCCCCCCCCCC(=O)OC[C@H]1O[C@@H](Oc2cc(O)cc(/C=C/c3ccc(O)cc3)c2)[C@H](O)[C@@H](O)[C@@H]1O
inhibition (CCD-18Co [6]): Active
Activity [16]: Toxic

Stability (Caco-2): Stable
Stability (Stomach): Stable
Compound: Oc1ccc(/C=C/c2cc(O)cc(O)c2)cc1 [RESVERATROL]
inhibition (CCD-18Co [15]): Active
Activity (Mus musculus [1]): Active
Activity (Mus musculus [2]): inactive
Activity (Mus musculus [3]): Active
Activity (Mus musculus [4]): inactive
Activity (Mus musculus [5]): Active
Activity (Mus musculus [7]): Active
Activity (Mus musculus [8]): inactive
Activity (Mus musculus [9]): Active
Activity (Mus musculus [10]): Active
Activity (Mus musculus [11]): Active
inhibition (CCD-18Co [17]): Active
Activity (Mus musculus [12]): Active
Activity (Mus musculus [13]): inactive
Activity (Mus musculus [14]): inactive
